Experiment [1] relates to Staphylococcus epidermidis. The experiment in a line: Antibacterial activity against Staphylococcus epidermidis ATCC 12228 assessed as concentration required to inhibit bacterial growth after 24 hrs by TLC assay. Type of experiment: functional. Summed up: (§1)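 Direct TLC bioautography: compound amounts from 50 to 1.56 μg applied to precoated TLC plates, overlaid with Mueller Hinton or Sabouraud agar inoculated with microorganism suspension (10⁵ cfu mL⁻¹). Plates incubated 24 h at 37 °C, then stained with aqueous 2,3,5-triphenyltetrazolium chloride (1 mg mL⁻¹). The lowest amount giving an inhibition zone was recorded; <50 μg counted active. Triplicate.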

In experiment [2] the test system is Staphylococcus aureus. The experiment in a line: Antibacterial activity against Staphylococcus aureus ATCC 6538p assessed as concentration required to inhibit bacterial growth after 24 hrs by TLC assay. In kind it is functional. Summed up:
as §1

Experiment [3] in a line: (§2) Antibacterial activity against Salmonella Setubal ATCC 19196 assessed as growth inhibition at 50 to 1.56 ug after 24 hrs by TLC assay. Type of experiment: functional, Salmonella enterica subsp. enterica serovar Setubal. Summed up: as §1
In another experiment the test system is Candida dubliniensis. Nature of the experiment: Antifungal activity against Candida dubliniensis SM 26 clinical isolate assessed as concentration required to inhibit fungal growth after 24 hrs by TLC assay. In kind it is functional. The procedure, abridged:
as §1

The test system of experiment [4] is Escherichia coli. Nature of the experiment: Antibacterial activity against Escherichia coli ATCC 11103 assessed as growth inhibition at 50 to 1.56 ug after 24 hrs by TLC assay. In kind it is functional. The procedure, abridged: as §1
Another experiment has as its system Cryptococcus neoformans. Nature of the experiment: Antifungal activity against Cryptococcus neoformans ATCC 28952 assessed as concentration required to inhibit fungal growth after 24 hrs by TLC assay. In kind it is functional. The procedure, abridged:
as §1

The subject of experiment [5] is Klebsiella pneumoniae. The experiment in a line: Antibacterial activity against Klebsiella pneumoniae ATCC 10031 assessed as concentration required to inhibit bacterial growth after 24 hrs by TLC assay. In kind it is functional. The procedure, abridged: as §1
Experiment [6] has as its system Klebsiella pneumoniae. The experiment in a line: Antibacterial activity against Klebsiella pneumoniae ATCC 10031 assessed as growth inhibition at 50 to 1.56 ug after 24 hrs by TLC assay. In kind it is functional. Summed up:
as §1

Experiment [7] deals with Kocuria rhizophila. The experiment in a line: Antibacterial activity against Micrococcus luteus ATCC 9341 assessed as concentration required to inhibit bacterial growth after 24 hrs by TLC assay. In kind it is functional. The procedure, abridged:
as §1

The nature of experiment [8]: Antibacterial activity against Salmonella Setubal ATCC 19196 assessed as concentration required to inhibit bacterial growth after 24 hrs by TLC assay. Type of experiment: functional, Salmonella enterica subsp. enterica serovar Setubal. The procedure, abridged: as §1
The test system of experiment [9] is Escherichia coli. Nature of the experiment: Antibacterial activity against Escherichia coli ATCC 11103 assessed as concentration required to inhibit bacterial growth after 24 hrs by TLC assay. Type of experiment: functional. The procedure, abridged: as §1
For experiment [10], the system named is Staphylococcus epidermidis. Nature of the experiment: Antibacterial activity against Staphylococcus epidermidis ATCC 12228 assessed as growth inhibition at 50 to 1.56 ug after 24 hrs by TLC assay. Type of experiment: functional. The procedure, abridged:
as §1

The subject of the next experiment is Saccharomyces cerevisiae. Nature of the experiment: Antifungal activity against Saccharomyces cerevisiae ATCC 2601 assessed as concentration required to inhibit fungal growth after 24 hrs by TLC assay. Type of experiment: functional. Summed up: as §1
Another experiment concerns Candida tropicalis. Nature of the experiment: Antifungal activity against Candida tropicalis ATCC 750 assessed as concentration required to inhibit fungal growth after 24 hrs by TLC assay. Type of experiment: functional. Summed up: as §1
The next experiment relates to Candida albicans. The experiment in a line: Antifungal activity against Candida albicans ATCC 10231 assessed as concentration required to inhibit fungal growth after 24 hrs by TLC assay. In kind it is functional. The procedure, abridged: as §1
The test system of experiment [11] is Kocuria rhizophila. Nature of the experiment: Antibacterial activity against Micrococcus luteus ATCC 9341 assessed as growth inhibition at 50 to 1.56 ug after 24 hrs by TLC assay. In kind it is functional. Summed up: as §1
Experiment [12] relates to Staphylococcus aureus. Nature of the experiment: Antibacterial activity against Staphylococcus aureus ATCC 6538p assessed as growth inhibition at 50 to 1.56 ug after 24 hrs by TLC assay. Type of experiment: functional. Summed up:
as §1

Experiment [13] deals with Salmonella enterica subsp. enterica serovar Setubal. The description is as §2. Type of experiment: functional. The procedure, abridged: as §1

Molecules are shown by their SMILES. Calls of active or inactive are those of the source. The calls are words filed in the database; no cut-off is given here.

Turning to `CC[C@H](C)[C@H](NC(=O)[C@@H](NC(=O)[C@H](CC(C)C)N(C)C)[C@@H](Oc1ccc(C=O)cc1)c1ccccc1)C(=O)OC`, the Activity (in experiment [1]; in the experiment with Staphylococcus aureus [2]; in experiment [3]; in the experiment on Candida dubliniensis; in the experiment on Escherichia coli [4]; in the experiment on Cryptococcus neoformans) was less than 50 µg in each case. In addition, the Activity (in the experiment on Klebsiella pneumoniae [5]; in the experiment with Klebsiella pneumoniae [6]; in the experiment on Kocuria rhizophila [7]; in experiment [8]; with Escherichia coli [9]; in experiment [10]) was less than 50 µg in each case. In addition, the Activity in the experiment with Saccharomyces cerevisiae, in the experiment with Candida tropicalis, in the experiment on Candida albicans, in the experiment with Kocuria rhizophila [11] and in the experiment with Staphylococcus aureus [12] was less than 50 µg throughout.
For `COC(=O)[C@H](Cc1ccccc1)NC(=O)[C@@H](NC(=O)[C@H](CC(C)C)N(C)C)[C@@H](Oc1ccc(C=O)cc1)c1ccccc1` (mixture of isomers), the Activity (in [1]; in the experiment with Staphylococcus aureus [2]; in experiment [3]; in the experiment with Candida dubliniensis; in the experiment on Escherichia coli [4]; with Cryptococcus neoformans) was less than 50 µg in each case. The Activity (with Klebsiella pneumoniae [5]; with Klebsiella pneumoniae [6]; with Kocuria rhizophila [7]; in experiment [8]; with Escherichia coli [9]; in experiment [10]) was less than 50 µg throughout. The Activity with Saccharomyces cerevisiae, with Candida tropicalis, in the experiment with Candida albicans, in the experiment with Kocuria rhizophila [11] and in the experiment on Staphylococcus aureus [12] was less than 50 µg throughout.
As for `COC(=O)[C@H](Cc1ccccc1)NC(=O)[C@H](NC(=O)[C@H](CC(C)C)N(C)C)[C@H](Oc1ccc(C=O)cc1)c1ccccc1` (mixture of isomers), the Activity (in [1]; in the experiment with Staphylococcus aureus [2]; in the experiment with Candida dubliniensis; in the experiment on Cryptococcus neoformans; with Klebsiella pneumoniae [5]; in the experiment with Kocuria rhizophila [7]) was less than 50 µg each time. The Activity (in experiment [8]; in the experiment with Escherichia coli [9]; in the experiment on Saccharomyces cerevisiae; in the experiment with Candida tropicalis; in the experiment on Candida albicans) was less than 50 µg throughout. Further, the “growth inhibition (GI)” value (in experiment [13]; in the experiment with Escherichia coli [4]; in the experiment on Klebsiella pneumoniae [6]; in [10]; with Kocuria rhizophila [11]; with Staphylococcus aureus [12]) was “inactive” each time.

For the origin of these results see ChEMBL document CHEMBL2407049, “Cyclopeptide alkaloids: stereochemistry and synthesis of the precursors of discarines C and D and myrianthine A” (2013).
